Laboratory results taken from ChEMBL document CHEMBL1221199, “Structure-guided development of affinity probes for tyrosine kinases using chemical genetics” (Nat Chem Biol, 2007).
pIC50: −log10 of the molar value. The source made the active and inactive calls. The rule behind the calls is not given here.

Assays:
[1] = Inhibition of c-src T338G mutant by radioactive phosphotransfer assay
In short: (§1)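 Kinase-domain c-Src variants (T338G, S345C, T338G/S345C) were made by site-directed mutagenesis and expressed in E. coli BL21(DE3) co-transformed with YopH, GroEL and trigger factor. Protein was quantified by A280 and stored at −80 °C. Radioactive phosphotransfer assays were run in triplicate across a range of inhibitor concentrations.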

[2] = molecular target: Tyrosine-protein kinase Fyn (Homo sapiens, UniProt P06241, S349C); experiment: Inhibition of Fyn S349C mutant in expressed in Escherichia coli C43 by radioactive phosphotransfer assay
Sequence of Tyrosine-protein kinase Fyn (Homo sapiens, UniProt P06241, S349C) (P06241 2-537 S349C limits assumed): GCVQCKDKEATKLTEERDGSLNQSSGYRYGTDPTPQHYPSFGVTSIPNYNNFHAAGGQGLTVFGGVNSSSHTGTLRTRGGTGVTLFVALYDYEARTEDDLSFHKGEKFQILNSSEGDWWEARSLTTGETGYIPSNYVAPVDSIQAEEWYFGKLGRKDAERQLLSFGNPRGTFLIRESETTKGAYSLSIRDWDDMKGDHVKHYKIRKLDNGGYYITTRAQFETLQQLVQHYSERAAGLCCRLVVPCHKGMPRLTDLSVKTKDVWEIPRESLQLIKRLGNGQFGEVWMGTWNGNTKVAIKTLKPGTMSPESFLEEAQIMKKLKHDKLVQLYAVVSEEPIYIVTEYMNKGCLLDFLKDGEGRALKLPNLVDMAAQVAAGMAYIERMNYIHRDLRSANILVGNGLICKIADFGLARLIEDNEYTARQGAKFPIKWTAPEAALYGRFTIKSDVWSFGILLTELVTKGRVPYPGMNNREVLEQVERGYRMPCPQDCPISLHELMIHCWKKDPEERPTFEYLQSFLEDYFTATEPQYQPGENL

[3] = molecular target: Tyrosine-protein kinase Fyn (Homo sapiens, UniProt P06241); experiment: Inhibition of Fyn expressed in Escherichia coli C43 by radioactive phosphotransfer assay
Sequence of Tyrosine-protein kinase Fyn (Homo sapiens, UniProt P06241) (P06241 whole entry): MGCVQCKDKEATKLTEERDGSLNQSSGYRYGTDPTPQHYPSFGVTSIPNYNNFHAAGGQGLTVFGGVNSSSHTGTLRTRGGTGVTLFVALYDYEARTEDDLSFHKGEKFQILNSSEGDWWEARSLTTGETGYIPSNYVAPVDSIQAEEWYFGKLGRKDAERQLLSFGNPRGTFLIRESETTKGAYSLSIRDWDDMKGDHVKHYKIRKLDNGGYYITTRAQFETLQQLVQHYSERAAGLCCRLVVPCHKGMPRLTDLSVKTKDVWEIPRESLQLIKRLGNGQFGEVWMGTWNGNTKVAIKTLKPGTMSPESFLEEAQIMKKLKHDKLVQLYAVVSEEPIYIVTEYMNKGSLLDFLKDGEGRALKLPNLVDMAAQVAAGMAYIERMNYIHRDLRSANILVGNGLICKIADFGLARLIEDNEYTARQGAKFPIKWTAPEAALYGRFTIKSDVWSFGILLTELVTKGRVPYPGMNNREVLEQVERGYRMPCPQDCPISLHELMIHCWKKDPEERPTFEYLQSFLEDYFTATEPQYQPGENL

[4] = molecular target: Tyrosine-protein kinase Fyn (Homo sapiens, UniProt P06241, T342G); experiment: Inhibition of Fyn T342G mutant expressed in Escherichia coli C43 by radioactive phosphotransfer assay
Sequence of Tyrosine-protein kinase Fyn (Homo sapiens, UniProt P06241, T342G) (P06241 2-537 T342G limits assumed): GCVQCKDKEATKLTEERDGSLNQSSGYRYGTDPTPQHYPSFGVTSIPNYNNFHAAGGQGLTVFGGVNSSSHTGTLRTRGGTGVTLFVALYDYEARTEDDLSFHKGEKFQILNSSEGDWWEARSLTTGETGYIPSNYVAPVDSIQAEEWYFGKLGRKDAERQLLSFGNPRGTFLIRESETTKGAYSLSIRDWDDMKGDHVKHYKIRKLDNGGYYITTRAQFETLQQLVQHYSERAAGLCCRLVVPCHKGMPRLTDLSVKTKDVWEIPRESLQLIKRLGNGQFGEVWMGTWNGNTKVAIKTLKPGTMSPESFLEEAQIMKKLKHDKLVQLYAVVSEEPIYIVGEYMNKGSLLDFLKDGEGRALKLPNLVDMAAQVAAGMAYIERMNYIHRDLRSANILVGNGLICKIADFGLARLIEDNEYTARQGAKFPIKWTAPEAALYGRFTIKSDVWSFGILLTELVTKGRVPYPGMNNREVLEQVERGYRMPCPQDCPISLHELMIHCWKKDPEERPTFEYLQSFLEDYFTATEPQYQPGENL

[5] = molecular target: Tyrosine-protein kinase Fyn (Homo sapiens, UniProt P06241, S349C/T342G); experiment: Inhibition of Fyn T342G/S349C double mutant expressed in Escherichia coli C43 by radioactive phosphotransfer assay
Sequence of Tyrosine-protein kinase Fyn (Homo sapiens, UniProt P06241, S349C/T342G) (P06241 2-537 T342G/S349C limits assumed): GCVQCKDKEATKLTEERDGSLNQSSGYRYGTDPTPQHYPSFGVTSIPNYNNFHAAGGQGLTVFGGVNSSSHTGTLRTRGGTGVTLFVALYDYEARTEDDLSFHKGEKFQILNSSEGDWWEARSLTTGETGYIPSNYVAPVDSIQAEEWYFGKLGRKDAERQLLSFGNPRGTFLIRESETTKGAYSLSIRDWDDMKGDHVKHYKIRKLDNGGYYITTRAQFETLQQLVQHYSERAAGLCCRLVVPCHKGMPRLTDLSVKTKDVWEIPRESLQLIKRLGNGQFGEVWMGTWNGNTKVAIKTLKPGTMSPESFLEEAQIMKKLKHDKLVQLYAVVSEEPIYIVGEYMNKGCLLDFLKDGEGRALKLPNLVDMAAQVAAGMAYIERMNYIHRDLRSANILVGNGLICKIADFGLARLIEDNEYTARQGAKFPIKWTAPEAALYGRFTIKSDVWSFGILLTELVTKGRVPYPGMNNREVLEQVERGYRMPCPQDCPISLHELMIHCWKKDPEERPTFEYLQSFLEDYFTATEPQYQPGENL

[6] = Inhibition of c-src T338G/S345C double mutant by radioactive phosphotransfer assay; in short: as §1
[7] = molecular target: T1, Epidermal growth factor receptor (Homo sapiens, UniProt P00533); experiment: Inhibition of EGFR3 transfected in EGF-stimulated mouse NIH/3T3 cells assessed as reduction of receptor-mediated Erk2 phosphorylation at 0.037 to 1 uM by radioactive phosphotransfer assay; assay type: cell-based; conditions: NIH3T3, in the assay text read “immunoblotting” for “radioactive phosphotransfer assay”
T1 sequence (P00533 whole entry): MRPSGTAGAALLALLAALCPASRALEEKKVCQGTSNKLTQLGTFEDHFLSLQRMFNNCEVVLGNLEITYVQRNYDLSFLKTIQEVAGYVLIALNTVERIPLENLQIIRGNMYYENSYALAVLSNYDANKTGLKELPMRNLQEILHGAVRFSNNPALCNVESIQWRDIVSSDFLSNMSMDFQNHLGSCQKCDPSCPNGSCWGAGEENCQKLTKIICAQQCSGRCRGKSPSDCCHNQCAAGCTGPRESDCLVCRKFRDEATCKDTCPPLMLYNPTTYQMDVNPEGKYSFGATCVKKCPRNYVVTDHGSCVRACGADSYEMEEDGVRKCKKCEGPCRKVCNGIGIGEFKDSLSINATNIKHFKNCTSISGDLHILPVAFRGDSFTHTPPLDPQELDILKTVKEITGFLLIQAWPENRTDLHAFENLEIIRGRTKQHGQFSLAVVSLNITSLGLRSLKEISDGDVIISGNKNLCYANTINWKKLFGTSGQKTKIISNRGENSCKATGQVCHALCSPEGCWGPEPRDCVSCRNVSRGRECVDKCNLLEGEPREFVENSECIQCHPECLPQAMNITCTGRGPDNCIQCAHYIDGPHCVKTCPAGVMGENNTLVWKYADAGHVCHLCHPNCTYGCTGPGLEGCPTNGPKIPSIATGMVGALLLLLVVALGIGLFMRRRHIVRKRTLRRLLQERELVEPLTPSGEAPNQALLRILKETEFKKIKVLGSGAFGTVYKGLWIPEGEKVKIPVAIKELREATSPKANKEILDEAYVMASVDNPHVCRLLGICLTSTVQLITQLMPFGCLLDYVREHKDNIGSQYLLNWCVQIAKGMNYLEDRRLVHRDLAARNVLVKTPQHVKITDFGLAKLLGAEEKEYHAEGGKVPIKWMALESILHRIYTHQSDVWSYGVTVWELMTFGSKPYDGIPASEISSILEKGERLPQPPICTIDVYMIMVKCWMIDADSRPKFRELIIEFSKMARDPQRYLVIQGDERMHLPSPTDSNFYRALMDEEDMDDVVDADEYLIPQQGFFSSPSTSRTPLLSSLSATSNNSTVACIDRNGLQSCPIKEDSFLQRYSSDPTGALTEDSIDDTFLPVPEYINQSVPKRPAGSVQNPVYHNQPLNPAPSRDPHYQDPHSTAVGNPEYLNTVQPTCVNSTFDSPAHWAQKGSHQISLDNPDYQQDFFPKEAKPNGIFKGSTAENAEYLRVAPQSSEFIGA
In short: (§2)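 Transduced 3T3:EGFR-as3 cells were serum-starved overnight in 0.5% FBS, then given three-fold inhibitor dilutions from 1 µM to 37 nM (1% DMSO) for 1.5 h. […] Protein-normalised lysates were separated by SDS-PAGE, fluorescence-scanned, then immunoblotted for downstream phosphorylation. Run in duplicate.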

[8] = molecular target: T1, Epidermal growth factor receptor; experiment: Inhibition of EGFR3 transfected in EGF-stimulated mouse NIH/3T3 cells assessed as reduction of receptor-mediated Erk1 phosphorylation at 0.037 to 1 uM by radioactive phosphotransfer assay; assay type: cell-based; conditions: NIH3T3, in the assay text read “immunoblotting” for “radioactive phosphotransfer assay”; in short: as §2
[9] = molecular target: T1, Epidermal growth factor receptor; experiment: Inhibition of EGFR3 transfected in EGF-stimulated mouse NIH/3T3 cells assessed as reduction of receptor-mediated Akt phosphorylation at 0.037 to 1 uM by radioactive phosphotransfer assay; assay type: cell-based; conditions: NIH3T3, in the assay text read “immunoblotting” for “radioactive phosphotransfer assay”; in short: as §2
[10] = molecular target: T1, Epidermal growth factor receptor; experiment: Inhibition of human recombinant EGFR expressed in baculovirus-infected Sf9 cells by radioactive phosphotransfer assay; assay type: cell-based
[11] = molecular target: T1, Epidermal growth factor receptor; experiment: Inhibition of […] EGFR3 phosphorylation transfected in mouse NIH/3T3 cells at 0.1 to 2 uM by radioactive phosphotransfer assay; assay type: cell-based; conditions: NIH3T3, in the assay text read “immunoblotting” for “radioactive phosphotransfer assay”
In short: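 Mouse NIH-3T3 fibroblasts lacking detectable endogenous EGFR, retrovirally transduced with analog-sensitive EGFR-as3 and hygromycin-selected, then grown in DMEM/10% FBS. Inhibitor at 0.1, 1.0 or 2.0 µM (1.2% DMSO), with or without EGF 100 ng/ml for 30 min before harvest. Equal lysate protein run on SDS-PAGE; anti-phosphotyrosine (4G10) immunoblot detected by ECL, with EGFR blot alongside.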

[12] = molecular target: T1, Epidermal growth factor receptor; conditions: NIH3T3; at 0.1 to 2 µM
[13] = molecular target: Proto-oncogene tyrosine-protein kinase Src (Gallus gallus) (UniProt P00523); experiment: Inhibition of c-src in by radioactive phosphotransfer assay

C=CC(=O)Nc1ccc2ncnc(Nc3cccc(Br)c3)c2c1
pIC50 [1]: 6.76
pIC50 [2]: 7.38
pIC50 [3]: < 3.52
pIC50 [4]: 6.38
pIC50 [5]: 9.00
pIC50 [6]: 9.00

C=CC(=O)Nc1ccc2ncnc(Nc3ccc(C(C)(C)C)cc3)c2c1
pIC50 [1]: 6.73
pIC50 [2]: 5.08
pIC50 [3]: < 3.52
inhibition [7]: Active
inhibition [8]: Active
pIC50 [4]: 6.05
inhibition [9]: Active
pIC50 [10]: 6.16
inhibition [11]: Active
inhibition [12]: inactive
pIC50 [13]: < 4.57
pIC50 [5]: 7.62
pIC50 [6]: 8.30

C=CC(=O)Nc1ccc2ncnc(Nc3cccc4ccccc34)c2c1
pIC50 [1]: 5.90
pIC50 [2]: 6.17
pIC50 [3]: 4.79
pIC50 [4]: 5.68
pIC50 [13]: 4.79
pIC50 [5]: 7.52
pIC50 [6]: 7.57

C=CC(=O)Nc1ccc2ncnc(NCCc3ccccc3)c2c1
pIC50 [1]: 6.26
pIC50 [2]: 5.85
pIC50 [3]: 4.40
pIC50 [4]: 5.42
pIC50 [13]: < 4.57
pIC50 [5]: 7.06
pIC50 [6]: 6.96

C=CC(=O)Nc1ccc2ncnc(Nc3ccc4ccccc4c3)c2c1
pIC50 [1]: 5.87
pIC50 [2]: 7.49
pIC50 [3]: 4.74
pIC50 [4]: 5.74
pIC50 [13]: < 4.57
pIC50 [5]: 8.52
pIC50 [6]: 7.89

C=CC(=O)Nc1ccc2ncnc(NCc3cccc4ccccc34)c2c1
pIC50 [1]: 6.91
pIC50 [2]: 5.77
pIC50 [3]: 4.49
pIC50 [4]: 5.82
pIC50 [13]: < 4.57
pIC50 [5]: 6.82
pIC50 [6]: 7.62

C=CC(=O)Nc1ccc2ncnc(Nc3ccc(C(C)C)cc3)c2c1
pIC50 [1]: 6.45
pIC50 [2]: 6.47
pIC50 [3]: < 3.52
pIC50 [4]: 5.66
pIC50 [13]: < 4.57
pIC50 [5]: 7.49
pIC50 [6]: 7.80

C=CC(=O)Nc1ccc2ncnc(Nc3ccccc3)c2c1
pIC50 [1]: 5.80
pIC50 [2]: 8.30
pIC50 [3]: 5.43
pIC50 [4]: 5.96
pIC50 [10]: > 9.00
pIC50 [13]: < 4.57
pIC50 [5]: 8.22
pIC50 [6]: 7.70

C=CC(=O)Nc1ccc2ncnc(Nc3ccc(Br)cc3)c2c1
pIC50 [1]: 5.76
pIC50 [2]: 7.47
pIC50 [3]: < 3.52
pIC50 [4]: 5.33
pIC50 [13]: < 4.57
pIC50 [5]: 7.72
pIC50 [6]: 7.43

C=CC(=O)Nc1ccc2ncnc(Nc3ccc(-c4ccccc4)cc3)c2c1
pIC50 [1]: 6.43
pIC50 [2]: 6.12
pIC50 [3]: < 3.52
pIC50 [4]: 5.01
pIC50 [13]: < 4.57
pIC50 [5]: 6.97
pIC50 [6]: 7.89

CCC(=O)Nc1ccc2ncnc(Nc3ccc(C(C)(C)C)cc3)c2c1
pIC50 [1]: 6.66
pIC50 [2]: < 3.52
pIC50 [3]: < 3.52
pIC50 [4]: 5.82
pIC50 [13]: < 4.57
pIC50 [5]: 6.27
pIC50 [6]: 6.60
